According to ChEMBL document CHEMBL1151952, “Biologically active cannabinoids from high-potency Cannabis sativa” (J Nat Prod, 2009):

What was measured:
Vero = test: Cytotoxicity against african green monkey Vero cells up to 10 ug/mL by neutral red method; type: cell-based; conditions: chlorocebus sabaeus
Candida albicans = test: Antifungal activity against Candida albicans ATCC 90028 after 18 to 24 hrs by alamar blue assay; type: functional, organism-based
Escherichia coli = test: Antibacterial activity against Escherichia coli ATCC 35218 after 18 to 24 hrs by alamar blue assay; type: functional, organism-based
[1] = tested on: Mycobacterium intracellulare; test: Antibacterial activity against Mycobacterium intracellular ATCC 23068 after 68 to 72 hrs by alamar blue assay; type: functional, organism-based
Plasmodium falciparum [2] = test: Antiplasmodial activity against Plasmodium falciparum W2; type: functional, organism-based
Leishmania donovani = test: Antileishmanial activity against Leishmania donovani; type: functional, organism-based
Summary of the method: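 Leishmania donovani assay; IC50 and IC90 are the test concentrations that kill 50% and 90% of cells, relative to solvent controls.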

Staphylococcus aureus [3] = test: Antibacterial activity against methicillin-resistant Staphylococcus aureus ATCC 33591 after 18 to 24 hrs by alamar blue assay; type: functional, organism-based
Staphylococcus aureus [4] = test: Antibacterial activity against Staphylococcus aureus ATCC 29213 by alamar blue assay; type: functional, organism-based
Plasmodium falciparum [5] = test: Antiplasmodial activity against Plasmodium falciparum D6; type: functional, organism-based
Pichia kudriavzevii = test: Antifungal activity against Candida krusei ATCC 6258 by alamar blue assay; type: functional, organism-based
[6] = Candida albicans, ATCC 90028, read-out: IC50
[7] = Mycobacterium intracellulare, ATCC 23068, read-out: IC50
[8] = Plasmodium falciparum, W2, read-out: IC50
[9] = Plasmodium falciparum, D6, read-out: IC50
[10] = Staphylococcus aureus, ATCC 29213, read-out: IC50

Row | Compound | Activity (Vero) | IC50 (Escherichia coli) | IC50 (Candida albicans) | IC50 (Leishmania donovani) [µM] | IC90 (Leishmania donovani) [µM] | IC50 (Staphylococcus aureus [3]) [µM] | IC50 [1] | IC50 (Pichia kudriavzevii) [µM] | IC50 (Staphylococcus aureus [4]; [10]) [µM] | further results
1 | CCCCCc1cc(O)c2c(c1)OC(C)(C)c1cc(O)c(C)cc1-2 | Non-toxic | Not Active |  |  |  |  |  |  |  | IC50 (Candida albicans; [6]): 4.6 µM; IC50 [1, 7]: 30.6 µM
2 | CCCCCc1cc(O)c(C/C=C(\C)CCC=C(C)C)c(OC(C)=O)c1O | Non-toxic | Not Active | Not Active | 10.7 | 18.7 | 53.4 | Not Active |  |  | IC50 (Plasmodium falciparum [2]; [8]): 6.7 µM; IC50 (Staphylococcus aureus [4]): Not Active; IC50 (Plasmodium falciparum [5]; [9]): 7.2 µM
3 | CCCCCc1c(C/C=C(\C)CCC=C(C)C)c(O)cc(O)c1OC(C)=O | Non-toxic | Not Active | Not Active | 42.7 | 85.4 | 6.7 | Not Active | 53.4 | 12.2 | IC50 (Plasmodium falciparum [2]): Not Active; IC50 (Plasmodium falciparum [5]): Not Active
4 | CCCCCc1cc(O)c2c(c1OC(C)=O)OC(C)(CCC=C(C)C)C=C2 (racemic) | Non-toxic |  |  | 40.3 | 91.3 |  |  |  |  | IC50 (Plasmodium falciparum [2]; [8]): 4 µM; IC50 (Plasmodium falciparum [5]; [9]): 7.2 µM
5 | C=C(C)C(O)CCC1(C)C=Cc2c(O)cc(CCCCC)cc2O1 (racemic) | Non-toxic | Not Active |  |  | 96.8 | 24.4 | Not Active | 60.5 | 29.6 | IC50 (Plasmodium falciparum [2]): Not Active; IC50 (Candida albicans; [6]): 60.5 µM; IC50 (Plasmodium falciparum [5]): Not Active
6 | CCCCCc1cc2c(c(O)c1C(=O)O)-c1cc(C)c(O)cc1C(C)(C)O2 [8-HYDROXYCANNABINOLIC ACID A] | Non-toxic |  | Not Active |  |  |  | Not Active | 54 | 3.5 | IC50 (Escherichia coli; Escherichia coli, ATCC 35218, read-out: IC50): 54 µM
7 | C[C@@H]1[C@H](O)[C@@H](C)/C=C/C=C/C=C/C=C/C=C/C=C/C=C/[C@H](O[C@@H]2O[C@H](C)[C@@H](O)[C@H](N)[C@@H]2O)C[C@@H]2O[C@](O)(C[C@@H](O)C[C@@H](O)[C@H](O)CC[C@@H](O)C[C@@H](O)CC(=O)O[C@H]1C)C[C@H](O)[C@H]2C(=O)O [AMPHOTERICIN B] |  |  |  |  |  |  |  | 0.7 |  | 
8 | O=C(O)c1cn(C2CC2)c2cc(N3CCNCC3)c(F)cc2c1=O [CIPROFLOXACIN] |  |  |  |  |  |  |  |  |  | IC50 [1, 7]: 1.5 µM
9 | N=C(N)c1ccc(OCCCCCOc2ccc(C(=N)N)cc2)cc1 [PENTAMIDINE] |  |  |  | 3.8 | 19.1 |  |  |  |  | 
